Laboratory results: EPA's CvTdb concentration-time database

Experiments:
rat = test: concentration in blood after dosing; conditions: duration: 4 hr
mouse [1] = test: concentration in lung after dosing; conditions: dosed: dichloromethane, iv, male, B6C3F1
How it was run: (§1)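 A PubMed search, classifier screening and manual review identified published in vivo toxicokinetic studies, which together with two structured collections supplied concentration-versus-time and amount-versus-time points. Points were mostly digitised from plot screenshots with WebPlotDigitizer, otherwise copied from tables. Dose, route, subject details and medium were hand-curated from each paper, and sampling and analytical methods are those of the sources, often unreported.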

mouse [2] = test: concentration in body after dosing; conditions: dosed: dichloromethane, iv, male, B6C3F1
How it was run: as §1

mouse [3] = test: concentration in liver after dosing; conditions: dosed: dichloromethane, iv, male, B6C3F1
How it was run: as §1

mouse [4] = test: concentration in kidney after dosing; conditions: dosed: dichloromethane, iv, male, B6C3F1
How it was run: as §1

human [5] = test: concentration in blood after dosing; negative times count back from the end of exposure; conditions: dosed: dichloromethane, inhalation, duration: 6 hr, male
How it was run: as §1

human [6] = test: concentration in expired air after dosing; negative times count back from the end of exposure; conditions: dosed: dichloromethane, inhalation, duration: 6 hr, male
How it was run: as §1

CCCCCCCCCC [decane]
rat, dosed: decane, 1200 ppm, inhalation
Conditions | concentration in blood [µg/g]
0.51 h | 0.855
0.5118 h | 1.32
0.5126 h | 1.61
0.5141 h | 0.232
1.018 h | 0.402
1.021 h | 0.836
1.022 h | 1.06
1.023 h | 1.4
2.003 h | 0.669
2.007 h | 0.196
2.01 h | 0.37
2.011 h | 0.451
3.997 h | 0.455
4.002 h | 0.176
4.003 h | 0.21
5.5 min | 4.98
335 s | 6.97
338 s | 8.67

BrCBr [dibromomethane]
rat, dosed: dibromomethane, dermal, male, Fischer-344
Conditions | concentration in blood [ng/mL]
0.4941 h, 500 ppm | 965
0.5004 h, 5000 ppm | 8990
0.5042 h, 10000 ppm | 34200
0.5051 h, 1000 ppm | 1170
0.9982 h, 500 ppm | 1280
0.9999 h, 5000 ppm | 14700
1.004 h, 10000 ppm | 55200
1.005 h, 1000 ppm | 2090
2.005 h, 500 ppm | 1290
2.007 h, 1000 ppm | 2720
2.011 h, 10000 ppm | 90100
2.014 h, 5000 ppm | 30000
2.998 h, 1000 ppm | 3020
2.998 h, 10000 ppm | 120000
3 h, 500 ppm | 1150
3.005 h, 5000 ppm | 38200
4.005 h, 1000 ppm | 3130
4.005 h, 10000 ppm | 142000
4.007 h, 500 ppm | 1280
4.017 h, 5000 ppm | 44900

ClCCl [dichloromethane]
Conditions | concentration in blood [ng/mL] | concentration in body [µg/g] | concentration in expired air [ppm] | concentration in kidney [µg/g] | concentration in liver [µg/g] | concentration in lung [µg/g]
human [5], 1 h, 100 ppm | 150 | – | – | – | – | –
human [5], 1 h, 350 ppm | 910 | – | – | – | – | –
human [5], 6 h, 100 ppm | 62 | – | – | – | – | –
human [5], 6 h, 350 ppm | 340 | – | – | – | – | –
human [5], 16 h, 100 ppm | 12 | – | – | – | – | –
human [5], 16 h, 350 ppm | 77 | – | – | – | – | –
human [5], 24 h, 350 ppm | 36 | – | – | – | – | –
human [6], 0.083 h, 100 ppm | – | – | 12.1 | – | – | –
human [6], 0.083 h, 350 ppm | – | – | 81.3 | – | – | –
human [6], 0.25 h, 100 ppm | – | – | 8.5 | – | – | –
human [6], 0.25 h, 350 ppm | – | – | 58.9 | – | – | –
human [6], 0.5 h, 100 ppm | – | – | 6.7 | – | – | –
human [6], 0.5 h, 350 ppm | – | – | 38.7 | – | – | –
human [6], 1 h, 100 ppm | – | – | 4.2 | – | – | –
human [6], 1 h, 350 ppm | – | – | 25.1 | – | – | –
human [6], 1.5 h, 100 ppm | – | – | 2.7 | – | – | –
human [6], 1.5 h, 350 ppm | – | – | 17.7 | – | – | –
human [6], 2 h, 100 ppm | – | – | 2.6 | – | – | –
human [6], 2 h, 350 ppm | – | – | 14.9 | – | – | –
human [6], 3 h, 100 ppm | – | – | 1.8 | – | – | –
human [6], 3 h, 350 ppm | – | – | 10.3 | – | – | –
human [6], 4 h, 100 ppm | – | – | 1.4 | – | – | –
human [6], 4 h, 350 ppm | – | – | 8.3 | – | – | –
human [6], 6 h, 350 ppm | – | – | 4.5 | – | – | –
human [6], 8 h, 350 ppm | – | – | 3.2 | – | – | –
human [6], 16 h, 350 ppm | – | – | 1.3 | – | – | –
mouse [1], 1 h, 10 mg/kg | – | – | – | – | – | 4.11
mouse [1], 1 h, 50 mg/kg | – | – | – | – | – | 2.96
mouse [1], 3 h, 10 mg/kg | – | – | – | – | – | 2.56
mouse [1], 3 h, 50 mg/kg | – | – | – | – | – | 1.54
mouse [1], 4 h, 10 mg/kg | – | – | – | – | – | 1.29
mouse [1], 4 h, 50 mg/kg | – | – | – | – | – | 1.23
mouse [1], 20 min, 10 mg/kg | – | – | – | – | – | 1.71
mouse [1], 20 min, 50 mg/kg | – | – | – | – | – | 6.19
mouse [1], 40 min, 10 mg/kg | – | – | – | – | – | 3.57
mouse [1], 40 min, 50 mg/kg | – | – | – | – | – | 3.98
mouse [2], 1 h, 10 mg/kg | – | 0.14 | – | – | – | –
mouse [2], 1 h, 50 mg/kg | – | 0.14 | – | – | – | –
mouse [2], 3 h, 50 mg/kg | – | 0.028 | – | – | – | –
mouse [2], 4 h, 50 mg/kg | – | 0.018 | – | – | – | –
mouse [2], 20 min, 10 mg/kg | – | 1.3 | – | – | – | –
mouse [2], 20 min, 50 mg/kg | – | 1.16 | – | – | – | –
mouse [2], 40 min, 10 mg/kg | – | 0.076 | – | – | – | –
mouse [2], 40 min, 50 mg/kg | – | 0.076 | – | – | – | –
mouse [3], 1 h, 10 mg/kg | – | – | – | – | 4.11 | –
mouse [3], 1 h, 50 mg/kg | – | – | – | – | 15.4 | –
mouse [3], 3 h, 10 mg/kg | – | – | – | – | 2.56 | –
mouse [3], 3 h, 50 mg/kg | – | – | – | – | 7.81 | –
mouse [3], 4 h, 10 mg/kg | – | – | – | – | 1.29 | –
mouse [3], 4 h, 50 mg/kg | – | – | – | – | 7.12 | –
mouse [3], 20 min, 10 mg/kg | – | – | – | – | 3.45 | –
mouse [3], 20 min, 50 mg/kg | – | – | – | – | 21.6 | –
mouse [3], 40 min, 10 mg/kg | – | – | – | – | 3.57 | –
mouse [3], 40 min, 50 mg/kg | – | – | – | – | 15.9 | –
mouse [4], 1 h, 10 mg/kg | – | – | – | 1.99 | – | –
mouse [4], 1 h, 50 mg/kg | – | – | – | 3.82 | – | –
mouse [4], 3 h, 10 mg/kg | – | – | – | 1.31 | – | –
mouse [4], 3 h, 50 mg/kg | – | – | – | 2.17 | – | –
mouse [4], 4 h, 10 mg/kg | – | – | – | 0.78 | – | –
mouse [4], 4 h, 50 mg/kg | – | – | – | 1.74 | – | –
mouse [4], 20 min, 10 mg/kg | – | – | – | 1.86 | – | –
mouse [4], 20 min, 50 mg/kg | – | – | – | 3.7 | – | –
mouse [4], 40 min, 10 mg/kg | – | – | – | 1.56 | – | –
mouse [4], 40 min, 50 mg/kg | – | – | – | 5.31 | – | –

during exposure
Conditions | concentration in blood, 100 ppm [ng/mL] | concentration in blood, 350 ppm [ng/mL] | concentration in expired air, 100 ppm [ppm] | concentration in expired air, 350 ppm [ppm]
human [5], -1 h | 1050 | 5860 | – | –
human [5], -3 h | 1110 | 5920 | – | –
human [5], -6 h | 5 | 16 | – | –
human [6], -1 h | – | – | 43.3 | 192
human [6], -2 h | – | – | 42.8 | 190
human [6], -3 h | – | – | 41.8 | 192
human [6], -4 h | – | – | 41.2 | 176
human [6], -4.5 h | – | – | 40.4 | 165
human [6], -5 h | – | – | 39.4 | 155
human [6], -5.5 h | – | – | 36.4 | 141
human [6], -5.75 h | – | – | 34.6 | 126
human [6], -36 s | – | – | 45.7 | 202
